Measurements reported in publication PMC7931380 (ACS Omega, 2021).
Read-outs that look alike come from different tables or passages of the source.

How the values were obtained:
[1] = Particle size and ζ-potential by dynamic light scattering; type: physicochemical; settings: 25 °C
Procedure, shortened: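 Test-compound-loaded fiber-reinforced phospholipid vesicles were diluted 10-fold in distilled water to avoid scattering artefacts. Size and ζ-potential were then measured by dynamic light scattering on a Zetasizer Nano ZS at 25 °C, with intensity read at a scattering angle of 90.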

[2] = type: in vivo, human
Procedure, shortened: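 Eight healthy men (21–65 y) taking no medicines or vitamins, randomized 1:1, double-blind crossover. After a ≥10 h fast, seated subjects swallowed 500 mg test formulation or 500 mg control (150 mg AA + 350 mg starch) with 240 mL water. Heparinized blood sampled 0.25–24 h post dose, spun 3500 rpm, 4 °C, 10 min; plasma at −20 °C, AA by HPLC; mean ± SD.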

[3] = male, human, plasma, po, 150 mg
[4] = plasma vitamin C, single oral dose 500 mg (150 mg AA), fasting, mean ± SD

Compound `O=C1O[C@H]([C@@H](O)CO)C(O)=C1O` [AA, L-ascorbic acid] has a ζ-potential [1] of −20 to 10 mV, a Cmax [2, 3] of 12300 ± 3800 ng/mL and a half-life [2, 3] of 3.14 ± 2.01 h. For the same compound, the k el [2, 3] was 8.61e-05 s⁻¹, the “AUC0–t” value [2, 4] was 9.38 ± 4.91 mg·h/dL and the “AUC0–∞” value [2, 4] was 9.66 ± 5.02 mg·h/dL. For the same compound, the Tmax [2, 4] was 3.56 ± 0.62 h, the AUC ([2]; single oral dose) was 9.66 mg/dL and the “AUC0–t” value ([2]; single oral dose) was 9.38 mg/dL.
